Data published in ChEMBL document CHEMBL1287642, “Synthesis, antiviral activity and cytotoxicity evaluation of Schiff bases of some 2-phenyl quinazoline-4(3)H-ones” (Eur J Med Chem, 2010).
Converted amounts (≈) assume the structure as drawn.

What was measured:
[1] = Cytotoxicity against human HEL cells assessed as minimum concentration required to cause microscopically detectable alteration after 2 days; type: cell-based; conditions: read-out: Activity
[2] = tested on: Human alphaherpesvirus 1; experiment: Antiviral activity against Herpes simplex virus-1 KOS infected in human HEL cells assessed as protection against virus-induced cytopathogenicity after 2 days; type: functional, organism-based; conditions: Human alphaherpesvirus 1, KOS, 48 h
[3] = tested on: Human alphaherpesvirus 2; experiment: Antiviral activity against Herpes simplex virus-2 G infected in human HEL cells assessed as protection against virus-induced cytopathogenicity after 2 days; type: functional, organism-based; conditions: Human alphaherpesvirus 2, strain G, 48 h
[4] = tested on: Vesicular stomatitis virus; experiment: Antiviral activity against Vesicular stomatitis virus infected in human HEL cells assessed as protection against virus-induced cytopathogenicity after 2 days; type: functional, organism-based; conditions: 48 h
[5] = tested on: Human alphaherpesvirus 1; experiment: Antiviral activity against acyclovir-resistant TK deficient Herpes simplex virus-1 KOS infected in human HEL cells assessed as protection against virus-induced cytopathogenicity after 2 days; type: functional, organism-based; conditions: Human alphaherpesvirus 1, KOS, 48 h
[6] = Cytotoxicity against african green monkey Vero cells assessed as minimum concentration required to cause microscopically detectable alteration after 2 days; type: cell-based; conditions: chlorocebus sabaeus, read-out: Activity
[7] = tested on: Human respirovirus 3; experiment: Antiviral activity against Para influenza-3 virus infected in african green monkey Vero cells assessed as protection against virus-induced cytopathogenicity after 2 days; type: functional, organism-based; conditions: Human respirovirus 3, Vero, 48 h
[8] = tested on: Mammalian orthoreovirus 1; experiment: Antiviral activity against Reovirus-1 infected in african green monkey Vero cells assessed as protection against virus-induced cytopathogenicity after 2 days; type: functional, organism-based; conditions: Mammalian orthoreovirus 1, Vero, 48 h
[9] = tested on: Sindbis virus; experiment: Antiviral activity against Sindbis virus infected in african green monkey Vero cells assessed as protection against virus-induced cytopathogenicity after 2 days; type: functional, organism-based; conditions: 48 h
[10] = tested on: Coxsackievirus B4; experiment: Antiviral activity against Coxsackie virus B4 infected in african green monkey Vero cells assessed as protection against virus-induced cytopathogenicity after 2 days; type: functional, organism-based; conditions: Enterovirus B, 48 h
[11] = tested on: Punta Toro virus; experiment: Antiviral activity against Punta Toro virus infected in african green monkey Vero cells assessed as protection against virus-induced cytopathogenicity after 2 days; type: functional, organism-based; conditions: 48 h
[12] = Cytotoxicity against cat CRFK cells by MTS assay; type: cell-based, Felis catus; conditions: crfk
Outline: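 In uninfected CRFK cells, the 50% cytotoxic concentration was derived from cell viability measured by the colorimetric formazan-based MTS assay.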

[13] = tested on: Feline infectious peritonitis virus; experiment: Antiviral activity against Feline coronavirus FIPV infected in cat CRFK cells assessed as protection against virus-induced cytopathogenicity after 2 days by MTS assay; type: functional, cell-based; conditions: Alphacoronavirus 1, CRFK, 48 h
[14] = tested on: Felid alphaherpesvirus 1; experiment: Antiviral activity against Feline herpes virus infected in cat CRFK cells assessed as protection against virus-induced cytopathogenicity after 2 days by MTS assay; type: functional, organism-based; conditions: Felid alphaherpesvirus 1, CRFK, 48 h
[15] = Cytotoxicity against human HeLa cells assessed as minimum concentration required to cause microscopically detectable alteration after 2 days; type: cell-based; conditions: read-out: Activity
[16] = tested on: Vesicular stomatitis virus; experiment: Antiviral activity against Vesicular stomatitis virus infected in human HeLa cells assessed as protection against virus-induced cytopathogenicity after 2 days; type: functional, organism-based; conditions: 48 h
[17] = tested on: Coxsackievirus B4; experiment: Antiviral activity against Coxsackie virus B4 infected in human HeLa cells assessed as protection against virus-induced cytopathogenicity after 2 days; type: functional, organism-based; conditions: Enterovirus B, 48 h
[18] = tested on: Respiratory syncytial virus; experiment: Antiviral activity against Respiratory syncytial virus infected in human HeLa cells assessed as protection against virus-induced cytopathogenicity after 2 days; type: functional, organism-based; conditions: 48 h
[19] = Selectivity index, ratio of minimum concentration required to cause microscopically detectable alteration in human HEL cells to EC50 for Herpes simplex virus-1 KOS; type: toxicity, cell-based; conditions: read-out: Selectivity Index
Outline: (§1)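 Cytotoxicity was taken as the concentration causing a microscopically detectable change in normal cell morphology (Vero or HEL). […] The selectivity index is the first divided by the second.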

[20] = Selectivity index, ratio of minimum concentration required to cause microscopically detectable alteration in human HEL cells to EC50 for Herpes simplex virus-2 G; type: toxicity, cell-based; conditions: read-out: Selectivity Index; outline: as §1
[21] = Selectivity index, ratio of minimum concentration required to cause microscopically detectable alteration in human HEL cells to EC50 for acyclovir-resistant TK deficient Herpes simplex virus-1 KOS; type: toxicity, cell-based; conditions: read-out: Selectivity Index; outline: as §1
[22] = Selectivity index, ratio of minimum concentration required to cause microscopically detectable alteration in human HEL cells to EC50 for acyclovir-resistant TK deficient Vaccina virus; type: toxicity, cell-based; conditions: read-out: Selectivity Index; outline: as §1
[23] = tested on: Influenza A virus; experiment: Antiviral activity against influenza A virus H1N1 infected in MDCK cells assessed as protection against virus-induced cytopathogenicity at 100 ug/ml after 2 days; type: functional, organism-based
Outline: (§2)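 Infected MDCK cells were treated. […] N.A. means not active at the highest concentration tested or at a subtoxic concentration.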

[24] = tested on: Influenza A virus; experiment: Antiviral activity against Influenza A virus H3N2 infected in MDCK cells assessed as protection against virus-induced cytopathogenicity at 100 ug/ml after 2 days; type: functional, organism-based; outline: as §2
[25] = tested on: Influenza B virus; experiment: Antiviral activity against influenza B virus infected in MDCK cells assessed as protection against virus-induced cytopathogenicity at 100 ug/ml after 2 days; type: functional, organism-based; outline: as §2
[26] = tested on: MDCK; experiment: Cytotoxicity against MDCK cells by MTS assay; type: cell-based, Canis lupus familiaris; conditions: dog, mdck
Outline: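 In Madin Darby canine kidney cells, the 50% cytotoxic concentration was derived from cell viability measured by the colorimetric formazan-based MTS assay.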

[27] = Cytotoxicity against MDCK cells assessed as minimum concentration required to cause microscopically detectable alteration after 2 days; type: cell-based, Canis lupus familiaris; conditions: dog, read-out: Activity
[28] = tested on: Influenza A virus; experiment: Antiviral activity against influenza A virus H1N1 infected in MDCK cells assessed as cell viability at 100 ug/ml after 2 days by MTS assay; type: functional, organism-based
[29] = tested on: Influenza A virus; experiment: Antiviral activity against Influenza A virus H3N2 infected in MDCK cells assessed as cell viability at 100 ug/ml after 2 days by MTS assay; type: functional, organism-based
[30] = tested on: Influenza B virus; experiment: Antiviral activity against influenza B virus infected in MDCK cells assessed as cell viability at 100 ug/ml after 2 days by MTS assay; type: functional, organism-based

SMILES | MCC at 48 h [1] [µg/mL] | EC50 [2] [µg/mL] | EC50 [3] [µg/mL] | EC50 [4] [µg/mL] | EC50 [5] [µg/mL] | MCC at 48 h [6] [µg/mL] | EC50 [7] [µg/mL] | EC50 [8] [µg/mL] | EC50 [9] [µg/mL] | EC50 [10] [µg/mL] | EC50 [11] [µg/mL] | CC50 [12] [µg/mL] | EC50 [13] [µg/mL] | EC50 [14] [µg/mL] | MCC at 48 h [15] [µg/mL] | EC50 [16] [µg/mL] | EC50 [17] [µg/mL] | EC50 [18] [µg/mL] | EC50 [23] | EC50 [24] | further results
COc1ccc(/C=N/n2c(-c3ccccc3)nc3ccccc3c2=O)cc1 | > 100 | 9 (≈ 25.3 µM) | 8 (≈ 22.5 µM) | > 100 | 9 (≈ 25.3 µM) | 100 | > 20 | > 20 | > 20 | > 20 | > 20 | 13.7 (≈ 38.5 µM) | > 4 | > 4 | 20 | > 4 | > 4 | > 4 | Not Active | Not Active | selectivity ratio [19]: 11; selectivity ratio [20]: 13; selectivity ratio [21]: 11; selectivity ratio [22]: 11; EC50 [25]: Not Active; CC50 [26]: 8.2 µg/mL (≈ 23.1 µM); MCC at 48 h [27]: 20 µg/mL; EC50 [28]: Not Active; EC50 [29]: Not Active; EC50 [30]: Not Active
O=c1c2ccccc2nc(-c2ccccc2)n1/N=C/c1ccc(Cl)cc1 | 100 | > 20 | > 20 | > 20 | > 20 | 20 | > 4 | > 4 | > 4 | > 4 | > 4 | 42.2 (≈ 117 µM) | > 20 | > 20 | 20 | > 4 | > 4 | > 4 | Not Active | Not Active | EC50 [25]: Not Active; CC50 [26]: 76.4 µg/mL (≈ 212 µM); MCC at 48 h [27]: 20 µg/mL; EC50 [28]: Not Active; EC50 [29]: Not Active; EC50 [30]: Not Active
O=c1c2ccccc2nc(-c2ccccc2)n1/N=C/c1ccccc1 | > 100 | 7 (≈ 21.5 µM) | 9 (≈ 27.7 µM) | > 100 | 9 (≈ 27.7 µM) | 20 | > 4 | > 4 | > 4 | > 4 | > 4 | 3.7 (≈ 11.4 µM) | > 0.8 | > 0.8 | 20 | > 4 | > 4 | > 4 | Not Active | Not Active | selectivity ratio [19]: 14; selectivity ratio [20]: 11; selectivity ratio [21]: 11; selectivity ratio [22]: 11; EC50 [25]: Not Active; CC50 [26]: 15 µg/mL (≈ 46.1 µM); MCC at 48 h [27]: 20 µg/mL; EC50 [28]: Not Active; EC50 [29]: Not Active; EC50 [30]: Not Active
